GI50 data for 23 compounds are collected here from ChEMBL document CHEMBL1148768, “Nitrated indenoisoquinolines as topoisomerase I inhibitors: a systematic study and optimization” (2007).

Format in all cases: functional
For one test, the system named is SF-539. In words: Cytotoxicity against human SF539 cells. An outline of the steps:
(§1)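 Read-out is growth inhibition of human cancer cell lines. GI50 is taken as the compound concentration giving 50% growth inhibition.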

Another test concerns UACC-62. Put plainly: Cytotoxicity against human UACC62 cells. The method in brief:
as §1

The next test deals with OVCAR-3. Put plainly: Cytotoxicity against human OVCAR-3 cells.
The subject of the next test is HCT-116. Put plainly: Cytotoxicity against human HCT116 cells. The method in brief:
as §1

The next test has as its system DU-145. In words: Cytotoxicity against human DU145 cells. The method in brief:
as §1

In the next test the test system is SN12C. Put plainly: Cytotoxicity against human SN12C cells. An outline of the steps:
as §1

The next test deals with HOP-62. Put plainly: Cytotoxicity against human HOP62 cells. The method in brief:
as §1

For another test, the system named is MDA-MB-435. In words: Cytotoxicity against human MDA-MB-435 cells.

In the test on SF-539, `[N-]=[N+]=NCCCn1c2c(c3ccc([N+](=O)[O-])cc3c1=O)C(=O)c1ccccc1-2` came in with a GI50 of 79400 nM.
For the compound `O=C1c2ccccc2-c2c1c1ccccc1c(=O)n2CCCn1ccnc1`, the GI50 in the test on UACC-62 turned out to be 790 nM; with OVCAR-3 it was 1660 nM; in the test with HCT-116, 1410 nM; in the test with DU-145 it was 1410 nM; in the test with SN12C, 1660 nM; in the test with HOP-62, 2690 nM.
For the compound `NCCCn1c2c(c3ccccc3c1=O)C(=O)c1ccccc1-2`, the GI50 came to 260 nM in the test on UACC-62; 780 nM with MDA-MB-435; 1380 nM in the test on OVCAR-3; 180 nM in the test with HCT-116; 220 nM with DU-145; 250 nM with SF-539. In the test on SN12C, this compound yielded a GI50 of 160 nM.
On to `O=C1c2ccccc2-c2c1c1ccccc1c(=O)n2CCCN1CCOCC1`, for which the GI50 with UACC-62 is 5370 nM; with MDA-MB-435, over 100000 nM; with OVCAR-3 it was 16600 nM; with DU-145 it was 7240 nM; in the test on SF-539, 3470 nM; in the test with SN12C, 21400 nM. Besides, the GI50 in the test with HOP-62 was determined as 3720 nM.
On to `O=C1c2ccccc2-c2c1c1ccc([N+](=O)[O-])cc1c(=O)n2CCCN1CCOCC1`, for which the GI50 in the test on UACC-62 was 380 nM; with MDA-MB-435, 1230 nM; in the test on HCT-116, 38 nM; in the test with DU-145, 85 nM; in the test with SF-539, 95 nM; in the test with SN12C, 309 nM. For the same compound, the GI50 in the test with HOP-62 stood at 21 nM.
For `COc1ccc2c(c1)C(=O)c1c-2n(CCCN2CCOCC2)c(=O)c2ccccc12`, the GI50 with UACC-62 turned out to be 1580 nM; with MDA-MB-435, 4680 nM; in the test with OVCAR-3, 2690 nM; with HCT-116, 1260 nM; in the test on DU-145, 2290 nM; in the test on SF-539 it was 1950 nM. In addition, the GI50 in the test with SN12C stood at 4070 nM; in the test on HOP-62, 1410 nM.
For the compound `COc1ccc2c(c1)C(=O)c1c-2n(CCCNCCO)c(=O)c2cc([N+](=O)[O-])ccc12`, the GI50 in the test on UACC-62 is under 10 nM; in the test with MDA-MB-435 it was under 10 nM; in the test with OVCAR-3, under 10 nM; in the test with DU-145, under 10 nM; in the test on SF-539 it was under 10 nM; in the test with SN12C it was 12 nM. The GI50 in the test on HOP-62 is under 10 nM.
On to `COc1ccc2c(c1)C(=O)c1c-2n(CCCNCCO)c(=O)c2ccccc12`, for which the GI50 in the test on UACC-62 was 550 nM; with MDA-MB-435, 389 nM; with OVCAR-3, 417 nM; in the test with HCT-116, 44 nM; with DU-145 it was 55 nM; with SF-539, 112 nM. The GI50 in the test with SN12C was 158 nM; in the test on HOP-62, 26 nM.
Turning to `COc1ccc2c(c1)C(=O)c1c-2n(CCCN(C)C)c(=O)c2cc([N+](=O)[O-])ccc12`, the GI50 in the test with UACC-62 is under 10 nM; in the test on MDA-MB-435 it was under 10 nM; in the test on OVCAR-3, 28 nM; in the test on HCT-116, under 10 nM; in the test with DU-145 it was under 10 nM; in the test on SF-539 it was under 10 nM. Further, the GI50 in the test on SN12C and in the test with HOP-62 was under 10 nM in each case.
On to `COc1ccc2c(c1)C(=O)c1c-2n(CCCI)c(=O)c2cc([N+](=O)[O-])ccc12`, for which the GI50 turned out to be 148 nM in the test with UACC-62; 1480 nM in the test with MDA-MB-435; 3020 nM with OVCAR-3; 46 nM in the test on HCT-116; 34 nM in the test with DU-145; 58 nM in the test with SF-539. Besides, in the test with SN12C, the GI50 was 309 nM.
`NCCCn1c2c(c3ccc([N+](=O)[O-])cc3c1=O)C(=O)c1ccccc1-2` returned a GI50 with SF-539 of 302 nM.
As to `COc1ccc2c(c1)C(=O)c1c-2n(CCCN=[N+]=[N-])c(=O)c2ccccc12`, the GI50 in the test on UACC-62 stood at 75900 nM; with MDA-MB-435, 64600 nM; with OVCAR-3, 52500 nM; in the test on HCT-116 it was 26900 nM; in the test on DU-145 it was 61700 nM; with SF-539, 44700 nM. Besides, the GI50 in the test on SN12C is over 100000 nM; with HOP-62, 33900 nM.
In the case of `COc1ccc2c(c1)C(=O)c1c-2n(CCCN)c(=O)c2ccccc12`, the GI50 is 59 nM with MDA-MB-435; 28 nM in the test on OVCAR-3; under 10 nM with HCT-116; 14 nM with DU-145; 38 nM in the test on SF-539; under 10 nM in the test with SN12C. This compound came in with a GI50 in the test on HOP-62 of under 10 nM.
For `COc1ccc2c(c1)C(=O)c1c-2n(CCCN(C)C)c(=O)c2ccccc12`, the GI50 is 1000 nM in the test on UACC-62; 617 nM in the test on MDA-MB-435; 427 nM in the test on OVCAR-3; 102 nM in the test on HCT-116; 257 nM in the test with DU-145; 240 nM in the test on SF-539. Moreover, the GI50 with SN12C amounted to 245 nM; in the test with HOP-62 it was 78 nM.
Turning to `COc1ccc2c(c1)C(=O)c1c-2n(CCCn2ccnc2)c(=O)c2ccccc12`, the GI50 in the test with UACC-62 was determined as 71 nM; with MDA-MB-435, 646 nM; in the test on OVCAR-3, 1660 nM; in the test with HCT-116, 110 nM; with DU-145, 204 nM; in the test with SF-539 it was 178 nM. For the same compound, the GI50 in the test on SN12C is 676 nM; in the test on HOP-62 it was 56 nM.
The compound `[N-]=[N+]=NCCCn1c2c(c3ccccc3c1=O)C(=O)c1ccccc1-2` had a GI50 in the test on DU-145 of 29500 nM.
In the case of `O=C1c2ccccc2-c2c1c1ccc([N+](=O)[O-])cc1c(=O)n2CCCBr`, the GI50 is 3470 nM with HCT-116 and over 100000 nM with SF-539.
With `COc1ccc2c(c1)C(=O)c1c-2n(CCCN2CCOCC2)c(=O)c2cc([N+](=O)[O-])ccc12`, the GI50 in the test on UACC-62, in the test with MDA-MB-435, in the test with OVCAR-3, in the test with HCT-116, in the test on SN12C and with HOP-62 was under 10 nM in each case.
`O=C1c2ccccc2-c2c1c1ccc([N+](=O)[O-])cc1c(=O)n2CCCNCCO`: the GI50 in the test with UACC-62 is 200 nM; in the test with MDA-MB-435 it was 1070 nM; with OVCAR-3, 1350 nM; with HCT-116, 27 nM; in the test on DU-145 it was over 100000 nM; with SF-539, over 100000 nM. For the same compound, the GI50 in the test on SN12C worked out at 229 nM; in the test on HOP-62, 31 nM.
`COc1ccc2c(c1)C(=O)c1c-2n(CCCn2ccnc2)c(=O)c2cc([N+](=O)[O-])ccc12`: the GI50 in the test on UACC-62 was under 10 nM; in the test on MDA-MB-435 it was under 10 nM; in the test with OVCAR-3, 20 nM; in the test on HCT-116, under 10 nM; in the test with DU-145, under 10 nM; in the test with SF-539, under 10 nM. The GI50 in the test with SN12C and in the test with HOP-62 was under 10 nM throughout.
In the case of `O=C1c2ccccc2-c2c1c1ccccc1c(=O)n2CCCNCCO`, the GI50 in the test on UACC-62 worked out at 178 nM; in the test with MDA-MB-435 it was 490 nM; in the test on OVCAR-3 it was 550 nM; in the test with DU-145, 174 nM; in the test with SF-539, 550 nM; in the test on SN12C, 269 nM. In the test on HOP-62, the GI50 amounted to 195 nM.
Regarding `COc1ccc2c(c1)C(=O)c1c-2n(CCCN)c(=O)c2cc([N+](=O)[O-])ccc12`, the GI50 in the test on HCT-116 was under 10 nM.
As for `COc1cc2c3c(n(C)c(=O)c2cc1OC)-c1cc2c(cc1C3=O)OCO2`, the GI50 with UACC-62 came out at 4200 nM; in the test on MDA-MB-435, 96000 nM; in the test with HCT-116 it was 35000 nM; with DU-145 it was 37000 nM; with SN12C, 68000 nM; with HOP-62 it was 1300 nM.
